# From article PMC9380907 (Analytica Chimica Acta, 2022)
# Experiments:
# Assay type in all cases: binding
# ITC with heparin = conditions: 25 °C, 10 mM PBS pH 7.4
# Method in brief: (§1)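 MicroCal ITC200 titrations at 25 °C: 38 consecutive injections at intervals of at least 120 s. All solutions were degassed beforehand. Heats of dilution, measured by titrating beyond saturation, were subtracted from each data set.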
# [1] = ITC of probe 2 with the label; conditions: 25 °C, 10 mM PBS pH 7.4, 0.5 mM probe 2 into 0.05 mM label
# Method in brief: as §1
# TGF = experiment: ITC of probe 2 with TGF; conditions: 25 °C
# Method in brief: as §1
# Cu = conditions: SWV, n = 3
# Method in brief: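 Au slides were cleaned by sonication in 20 wt% ethanolamine at about 50 °C, then dipped briefly in piranha. Probe 1 (2.5 μM) with 5 mM TCEP in 10 mM PBS pH 7.4 was assembled at 4 °C for 16 h, then backfilled with 1 mM 9-mercaptononanol for 3 h at RT. Cu was loaded with 10 μM CuCl2 for 30 min at RT. Cathepsin B was in 25 mM MES pH 5.0 and incubated at 37 °C. SWV was run in N2-purged 10 mM PBS pH 7.4 (SCE, Pt counter), with at least three independent repeats.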
substance,measurement,setting,value
"TGF beta 1: transforming growth factor-beta 1, from R&D system",Interaction with heparin,ITC with heparin,weak interactions with heparin
(MUA)K–FSHF-(ARKKAAKA)3VLVLVLVL [probe 2],Binding to label,[1],bind strongly
same,Binding to target TGF,"TGF; 10 mM PBS pH 7.4, 0.5 mM probe 2 into 0.05 mM TGF",bind strongly
same,Binding with target TGF relative to label,"TGF; 10 mM PBS pH 7.4, comparison with label",stronger
11-Mercaptoundecanoic acid (MUA)K-DAHKI-(ARKKAAKA)3VLVLVLVL [probe 1],Binding with Cu II ion,"Cu; surface immobilized probe 1, after cleavage by target enzyme (33 nM)",completely abolish the binding
same,Binding with Cu II ion,"Cu; surface immobilized probe 1, before enzyme cleavage",relatively strong binding
